# Compound activity (PubChem BioAssay)
# Rows were chosen to be rich in hits. Some 2% of all compounds tested hit in one or more screens of this group.
# Hck-Nef inh – inhibitors of Nef-activated human Hck kinase, primary screen, biochemical, Z-Lyte FRET, 384-well, Hck-YEEI. Tyrosine-protein kinase HCK (Homo sapiens), P08631. Recombinant Hck-YEEI plus Nef, Z-Lyte FRET kinase assay. inhibition, % at 20 µM. 220,000 compounds, 0.68% hits;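 active means Hck-Nef kinase inhibition above about 50%, limit read from the data; inactive means inhibition below that limit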;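 further: 0% = DMSO with Hck plus Nef and 100% = Hck alone without Nef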
# eIF4E 4G PPI – eIF4E–eIF4G protein interaction inhibitors, primary screen, biochemical, uHTS, TR-FRET, eIF4GI fragment; Eukaryotic translation initiation factor 4E (Mus musculus) + Eukaryotic translation …; TR-FRET eIF4E-eIF4GI(517-606) binding, 2 h; inhibition, % at 21.7 µM; 220,000 compounds, 0.37% hits;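 further: 0% = full FRET control wells and 100% = background wells lacking eIF4GI fragment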
# Diaphorase act – compounds boosting diaphorase resazurin reduction – biochemical, uHTS, resorufin fluorescence, counter-screen for diaphorase-coupled primary assays, primary screen; Diaphorase/resazurin coupled assay, 16 min; active compounds read high; 1 = vehicle wells, 0 = NADH-free wells; activation factor at 20 µM; AID 1229, 2008; 190,000 compounds, 0.005% hits;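 active means diaphorase activity raised at least twofold by the compound at 20 µM; inactive means activation factor below 2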
#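 System – purified diaphorase enzyme from Clostridium kluyveri · Input – enzyme 0.07 U/mL final · Also added – final NADH 0.114 mM, resazurin 0.1 mM · Measured by – fluorescence of resorufin, 544 nm excitation, 590 nm emission · Timing – 16 min enzyme reaction, ambient temperature · Measure – resorufin increase flagging diaphorase activators or reducers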
# NCF1 inh – p47phox/p22phox peptide binding inhibitors, primary screen, biochemical, uHTS, NADPH oxidase regulatory subunit. fluorescence polarization, 2 h. AID 1274, 2008. Neutrophil cytosol factor 1 (Homo sapiens), P14598. inhibition, % at 24.7 µM. 220,000 compounds, 0.53% hits;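 further: 0% = p47phox with labelled peptide and 100% = labelled peptide alone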
# 14-3-3 Bad inh – inhibitors of 14-3-3 zeta/Bad binding, primary screen, biochemical, TR-FRET, bovine 14-3-3 zeta; 14-3-3 protein zeta/delta (Bos taurus), P63103; TR-FRET 14-3-3zeta/Dy647-pBad peptide displacement, 1 h; inhibition, % at 21.7 µM; 220,000 compounds, 0.71% hits;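 active means inhibition above about 70%, limit read from the data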;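 further: 0% = full 14-3-3 plus peptide FRET controls and 100% = background without 14-3-3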
# Hck Nef conf – retest of Hck:Nef kinase inhibitor hits, confirmation, biochemical, Z-Lyte FRET, 384-well, p-Tyr peptide counterscreen. AID 463188, 2010. calls only at 10 µM. Recombinant Hck-YEEI:Nef, Z-Lyte FRET kinase assay. shares compounds with Hck-Nef inh. 1,300 compounds, 28% hits;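 active means average inhibition of at least 50%, with Z-scores no higher than 3 in both the phospho-tyrosine peptide and fluorescence counterscreens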
# * = called active by the depositor; i = inactive; / = no result shown; + = active, no number.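 How the source made its calls, unless noted: active means inhibition above about 30% (limit read from the data); inactive means the rest.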
SMILES,Hck-Nef inh,eIF4E 4G PPI,Diaphorase act,NCF1 inh,14-3-3 Bad inh,Hck Nef conf
COCCNC(=O)CN1C(=O)CN=C(c2ccccc2)c2ccccc21,2,-1,/,-3,1,/
O=C1NC(=O)N(c2ccccc2)C(=O)/C1=C/c1coc2ccc(O)cc2c1=O,87*,3,/,-37,10,+
CCn1c(O)c(C=NCCN2CCOCC2)c(=O)[nH]c1=S,6,3,/,-79,-1,/
Nc1cc2nc3ccccc3nc2cc1N,57*,36*,/,6,18,i
CN(C)C(=O)Oc1ccc(Br)c2ccccc12,3,0,0.8,7,-5,/
O=C1NC(=O)N(CCc2ccc(F)cc2)C(=O)/C1=C/c1cccs1,149*,-4,1,-15,25,+
O=C1NC(=O)N(CCc2ccc(F)cc2)C(=O)/C1=C/c1ccco1,167*,18,0.9,-38,20,+
O=C1NC(=O)N(c2ccccc2)C(=O)/C1=C/c1ccoc1,18,-2,1,-15,-2,/
NC(=S)c1cn(C2OC(CO)C(O)C2O)c2ncnc(N)c12 (centres undefined),95*,2,/,-5,-5,+
COc1ccc(N2C(=O)NC(=O)/C(=C/c3ccc([N+](=O)[O-])s3)C2=O)cc1,19,7,/,-109,2,/
Cc1nc2c(c(=O)[nH]1)C(c1ccccc1Cl)c1c(c3ccccc3oc1=O)O2 (centres undefined),24,-11,/,-5,-5,/
Cc1ccccc1N1C(=O)NC(=O)/C(=C\c2ccc3c(c2)CCCN3Cc2ccccc2)C1=O,7,1,0.9,-255,-5,/
COc1ccc(N2C(=O)/C(=C/C=C/c3ccccc3[N+](=O)[O-])C(=O)NC2=S)cc1,63*,36*,0.7,-19,46,+
Cc1ccsc1C(=O)C1CCCN(Cc2ccc(-n3cccn3)cc2)C1 (centres undefined),14,-2,0.8,-8,-15,/
COc1ccc(N2C(=O)NC(=O)/C(=C\c3ccc([N+](=O)[O-])s3)C2=O)cc1,64*,5,0.7,-108,5,i
Nc1c(C(=O)NCc2ccco2)c2nc3ccccc3nc2n1Cc1ccccc1,24,2,0.7,-45,5,/
Nc1c(C(=O)NCc2ccco2)c2nc3ccccc3nc2n1Cc1ccc(F)cc1,57*,/,0.8,-23,/,i
CNS(=O)(=O)c1ccc(N=Cc2c(O)n(-c3ccc(C)cc3)c(=O)[nH]c2=O)cc1,17,-5,/,-15,0,/
CNC(=O)OCCc1n(C)cc[n+]1C,1,1,0.8,-4,-26,/
CCc1nnc(NS(=O)(=O)c2ccc(N=Cc3c(O)n(-c4ccc(Cl)cc4)c(=O)[nH]c3=O)cc2)s1,56*,2,1.1,-4,-18,i
CCCCn1c(N)c(C(=O)OCCOC)c2nc3ccccc3nc21,66*,-11,/,-14,3,/
O=C1NC(=O)N(c2ccc(Cl)cc2)C(=O)/C1=C/c1coc2ccc(O)cc2c1=O,75*,9,/,-24,11,+
COc1ccc(/C=C2/C(=O)N(Cc3ccco3)C(=O)N(C(C)C)C2=O)cc1,95*,2,0.7,-56,-1,i
O=C(O)[C@H]1NC[C@H]2C[C@H]21,3,2,0.9,-7,10,/
Cc1cccn2c(=O)c3cc(C(=O)N4CCC5(CC4)OCCO5)n(C)c3nc12,54*,-3,1,-3,6,/
O=C1NC2NC(=O)N([N+](=O)[O-])C2N1 (centres undefined),-3,2,/,5,-4,/
O=C1NC(=S)NC(=O)C1=Cc1ccc2c(c1)CCN2CCCCl,79*,25,/,-94,33,+
